An excerpt weighted towards active compounds, which were near 2.9% of everything screened.
MIN6 prolif: induces beta-cell replication in MIN6 cells | proliferation, % at 10 µM | MIN6 cells proliferation, ATPlite luminescence, 48 h; cells starved in 0.2% serum; 100% = growth in 10% serum | 330,000 tested, 0.29% active;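 active means compounds whose signal lies at least 3.5 SD above the mean of all wells on their plate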;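 further: 0% = DMSO-treated cells in low-serum medium and 100% = 10% serum control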
hiPSC survival: enhancers of human iPSC single-cell survival; hiPSC single-cell survival, ATPlite luminescence; 100% = ROCK inhibitor wells, 0% = DMSO; survival enhancement, % at 20 µM; 360,000 tested, 0.044% active; AID 602274; in the data active means survival enhancement above about 18%;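 further: cells exposed to compounds for 16 hours before the ATP read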
T cruzi repl: blocks replication of Trypanosoma cruzi; T. cruzi beta-gal in NIH3T3, luminescence, 90 h; inhibition, % (concentration not given with the values); 300,000 tested, 1.4% active; AID 1885;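 active means mean inhibition across valid replicates above about 55%, limit read from the data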;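 further: signal also drops with host cell toxicity which is not excluded here; 0% = plate median of DMSO wells and 100% = zero luminescence signal; higher percent means less beta-gal luminescence so fewer parasites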
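Assay system: NIH/3T3 host cells with β-galactosidase reporter T. cruzi; input: 5,000 host fibroblasts per well; compound: single 50 nL compound addition per well in DMSO; timing: ≥90 h infection period, 3 h prior cell attachment; measured by: GalScreen β-gal luminescence, detergent lysis, 60 min; evaluation: percent inhibition of parasite-derived β-gal signal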
Rev-erbA mod: modulators of human Rev-erb alpha DNA binding; activity, % at 10 µM; 370,000 tested, 0.79% active; P20393; Rev-erbα–FITC-DNA binding, fluorescence polarization, 90 min;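 active means activity above about 14%, limit read from the data; passing the limit was not always enough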;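 further: 0% = DMSO wells with 35 nM protein and 100% = DMSO wells with 750 nM protein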
Target sequence (P20393 whole entry, looked up): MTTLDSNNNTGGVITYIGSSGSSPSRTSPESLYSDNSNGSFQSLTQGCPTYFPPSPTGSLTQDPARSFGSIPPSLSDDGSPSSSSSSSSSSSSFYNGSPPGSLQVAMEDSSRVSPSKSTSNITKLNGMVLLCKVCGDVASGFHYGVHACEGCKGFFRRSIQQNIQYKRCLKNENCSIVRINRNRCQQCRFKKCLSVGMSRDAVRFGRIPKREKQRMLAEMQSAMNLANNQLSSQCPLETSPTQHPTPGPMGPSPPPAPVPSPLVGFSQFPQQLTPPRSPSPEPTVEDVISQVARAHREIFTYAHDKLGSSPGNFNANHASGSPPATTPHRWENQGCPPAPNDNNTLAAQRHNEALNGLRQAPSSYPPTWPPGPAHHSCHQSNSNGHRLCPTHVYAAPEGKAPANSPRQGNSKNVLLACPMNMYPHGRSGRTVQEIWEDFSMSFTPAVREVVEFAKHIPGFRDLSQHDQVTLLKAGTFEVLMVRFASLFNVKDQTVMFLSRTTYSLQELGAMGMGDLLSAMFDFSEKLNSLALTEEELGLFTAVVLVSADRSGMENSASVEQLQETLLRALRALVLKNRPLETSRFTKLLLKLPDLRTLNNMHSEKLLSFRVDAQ
TAG inh: reduces triacylglycerol accumulation in H9c2 cells; AID 651582; Nile Red lipid (TAG) fluorescence; cells loaded with 200 µM oleic acid; 230,000 tested, 0.66% active; inhibition, % at 12.5 µM;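 active means pattern-corrected inhibition of lipid staining of at least 50% with the nuclear-stain viability signal not falling by more than 50%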;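 further: 0% = DMSO wells and 100% = triacsin C control wells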
PG9 Ab binder: small molecules binding HIV-1 gp120 antibody PG9; TR-FRET gp120-PG9 antibody binding; inhibition, % at 6.7 µM; 360,000 tested, 0.43% active; AID 624416; in the data active means inhibition above about 8.5%
PG9 bind confirm: PG9 antibody binding, confirmed; shares compounds with PG9 Ab binder; TR-FRET PG9 antibody binding, biochemical; inhibition, % at 6.7 µM; 1,500 tested, 90% active; AID 651571; in the data active means inhibition above about 9%
PGV04 Ab binding: binds control antibody PGV04 in PG9 binder counter-screen; shares compounds with PG9 Ab binder; TR-FRET PGV04 antibody-gp120 binding, biochemical; inhibition, % at 6.7 µM; 1,500 tested, 95% active; in the data active means inhibition above about 9.5%
PG9 binder DR: small molecules binding HIV-1 gp120 antibody PG9 | shares compounds with PG9 Ab binder | TR-FRET PG9 antibody-gp120 binding inhibition | IC50, µM | 95 tested, under 10 active | AID 651848; in the data active means IC50 below about 10 µM
PGV04 DR counter: binds control antibody PGV04 in PG9 counter-screen; TR-FRET binding to control antibody PGV04; AID 651937; IC50, µM; 95 tested, 20% active; shares compounds with PG9 Ab binder
PG126 DR counter: binds control antibody PG126 in PG9 counter-screen. shares compounds with PG9 Ab binder. TR-FRET binding to antibody PG126, counterscreen. IC50, µM. 95 tested, 20% active
H9c2 TAG conf: confirmation of triacylglycerol accumulation inhibitors | AID 651629 | inhibition, % at 12.5 µM | shares compounds with TAG inh | H9c2 lipid accumulation, Nile Red fluorescence; cells loaded with 200 µM oleic acid | 990 tested, 71% active;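 active means mean inhibition across replicates of 40% or more; inactive means mean inhibition below 40%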;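 further: plate controls were DMSO only wells for no effect and Triacsin C treated wells for full effect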
Rev-erbA confirm: Rev-erb alpha (human) modulation, hit confirmation | shares compounds with Rev-erbA mod | Rev-erb alpha FITC-DNA binding, fluorescence polarization, 90 min | activation, % at 25 µM | 3,000 tested, 61% active | AID 1259319;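 active means activation at or above a set limit, or at least 3 SD above the negative control mean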;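 further: 0% = 35 nM protein with DMSO and 100% = 750 nM protein high control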
RORg counter: RORgamma DNA-binding activity, dose-response counter-screen | 910 tested, 8% active | purified RORgamma protein-FITC-DNA binding, fluorescence polarization | shares compounds with Rev-erbA mod | IC50, µM;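 active means Compounds whose fitted half-maximal concentration for disrupting protein-DNA binding is below 10 micromolar; the record names Rev-erb in its text, so the target is in doubt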
An asterisk follows results filed as active; i = inactive; / = no result shown. Unless noted, no stated cut-off is given here; in the data, active means IC50 below about 9 µM; inactive means the rest.

SMILES | MIN6 prolif | hiPSC survival | T cruzi repl | Rev-erbA mod | TAG inh | PG9 Ab binder | PG9 bind confirm | PGV04 Ab binding | Rev-erbA confirm | others
Cc1cc(-c2sccc2Br)nc(-n2cccc2)n1 | / | 0 | -1 | 50* | 5 | 11* | 23* | 32* | 27*
CCOC(=O)c1cc2sc(C)cc2n1CC(=O)NCCc1ccccc1 | -2 | 1 | 18 | 32* | / | 55* | 49* | 53* | 13
CCCCCN(C(=O)CCC(=O)OC(C)C(=O)NCc1ccccc1)c1c(N)n(CCCC)c(=O)[nH]c1=O (stereo unspecified) | 1 | 0 | 2 | 1 | 13 | -1 | / | / | /
O=C(c1ccco1)N1CCCN(Cc2nc(-c3ccc4c(c3)OCO4)no2)CC1 | -1 | -1 | 7 | 1 | -6 | 0 | / | / | /
Cc1ccc(S(=O)(=O)N2CC=C(c3c(C)n(C)c4ccccc34)CC2)cc1 | 0 | 0 | 16 | 4 | / | -1 | / | / | /
O=C(CSc1nnc(Cc2ccccc2)o1)c1ccc(F)cc1 | -2 | 0 | 3 | 2 | 6 | -1 | / | / | /
Cc1cc(C)c(C#N)c(SCCS(=O)(=O)c2ccc(Cl)cc2)n1 | -4 | 1 | -9 | 3 | 0 | 1 | / | / | /
COC(=O)Nc1nc(-c2ccccc2)c(C(=O)c2ccccc2)s1 | -6 | 0 | 31 | 19 | 65* | 20* | 19* | 19* | / | PG9 binder DR=>67;PGV04 DR counter=i;PG126 DR counter=i
CCn1c(=O)c(-c2nc3ccccc3[nH]2)c(O)c2ccccc21 | -4 | / | -7 | 32* | / | 44* | 43* | 49* | 1
CCOc1cc(NC(=S)NCCOC)c(OCC)cc1NC(=O)c1cccs1 | -2 | / | 8 | 0 | / | -2 | / | / | /
COC(=O)c1ccc(CN2C(=O)NC(Cc3c[nH]c4ccccc34)C2=O)cc1 (stereo unspecified) | -1 | 0 | -6 | 15 | / | -1 | / | / | /
CCCc1nc(SCC(=O)Nc2nnc(CC)s2)c2c(C)c(C)sc2n1 | -1 | -2 | 3 | 26* | / | 12* | 18* | 16* | 15 | PG9 binder DR=>67;PGV04 DR counter=i;PG126 DR counter=i
N/C(=N\OC(=O)c1ccc2c(c1)OCO2)c1ccc([N+](=O)[O-])cc1 | -3 | 0 | 2 | -4 | / | 0 | / | / | /
C[C@H]1[C@@H](NS(=O)(=O)c2ccccc2[N+](=O)[O-])CC[C@@]23CCCN2C(=O)CCC[C@@H]13 | / | / | / | 0 | / | / | / | / | /
Cc1cc(C)cc(OCc2nc3ncc(Br)cc3[nH]2)c1 | -2 | -2 | -3 | 62* | 42 | 34* | 47* | 63* | 38* | RORg counter=>40
NS(=O)(=O)c1ccc(CCNC(=O)CCCCCn2c(=S)[nH]c3ccc(Br)cc3c2=O)cc1 | -1 | 0 | -1 | 41* | 16 | 30* | 28* | 26* | 16 | PG9 binder DR=i;PGV04 DR counter=i;PG126 DR counter=i
N#Cc1ccc(CSc2nnc(NC(=O)c3ccc4ncsc4c3)s2)cc1 | 1 | -1 | 4 | 60* | / | 32* | 30* | 48* | 23*
COc1ccc(C(=O)Nc2ccc(Cl)cc2C(=O)NCc2ccco2)cc1 | -1 | 1 | -2 | 17 | 61* | 11* | -2 | 17* | / | H9c2 TAG conf=73*
Cc1ccc(-c2nc(NC(=O)c3cc(C(C)(C)C)nn3C)sc2C)cc1Cl | -4 | 0 | / | -4 | 68* | 0 | / | / | / | H9c2 TAG conf=86*
C=CCn1c(SCC(=O)NC(=O)NCc2ccco2)nc2sc(C)c(C)c2c1=O | -2 | -2 | 8 | 51* | -12 | 23* | 28* | 41* | 41*
Cc1c(C#N)c(N)nc2c3c(sc12)NC(=O)CC3c1ccc(Cl)cc1 (stereo unspecified) | 0 | 1 | 32 | 65* | 1 | 18* | 16* | 33* | 45* | RORg counter=>40
COc1cccc(C(=O)Nc2ccc3c(C)cc(=O)oc3c2)c1 | -4 | 0 | 5 | 20* | 12 | 9.7* | 21* | 31* | 0
N#Cc1c(N)nc2c3c(sc(=N)c2c1N)NC(=O)CC3c1c(F)cccc1Cl (stereo unspecified) | -2 | -2 | -9 | 58* | / | 17* | 22* | 30* | 62* | RORg counter=2.9*
N#Cc1ccc(/C=N/NC(=O)CCc2ccc(S(=O)(=O)N3CCOCC3)cc2)cc1 | 0 | -1 | 8 | -1 | -4 | -2 | / | / | /
COc1ccccc1-c1c(C(F)(F)F)oc2cc(OS(C)(=O)=O)ccc2c1=O | -2 | -2 | 16 | -8 | / | 0 | / | / | /
SMILES | MIN6 prolif | hiPSC survival | T cruzi repl | Rev-erbA mod | TAG inh | PG9 Ab binder | PG9 bind confirm | PGV04 Ab binding | Rev-erbA confirm | others
CCOc1ccc2nc(SCC(=O)Nc3cc(C)on3)c(C)cc2c1 | -2 | 1 | 15 | 58* | / | 28* | 33* | 51* | 15
CN1CCN(S(=O)(=O)c2ccc(SCCOc3ccc(Cl)cc3)nc2)CC1 | -6 | 0 | / | -2 | -18 | -2 | / | / | /
COc1ccc(C(=O)Cn2cnc3ccc(Cl)cc3c2=O)cc1F | 4 | 0 | 3 | 33* | / | 21* | 36* | 48* | 32* | RORg counter=i
Cc1cc(-c2cccc(Br)c2)c(C#N)c(N)n1 | 0 | 1 | / | 21* | 2 | 34* | 38* | 61* | 7
CC(=O)c1cc(-c2ccccc2)n(CC(=O)NCc2cccs2)c1C | -1 | 0 | 7 | 14 | 7 | 12* | 14* | 22* | /
O=C(Nc1nc(-c2ccccc2)cs1)C1CCCN(S(=O)(=O)c2cccc([N+](=O)[O-])c2)C1 (stereo unspecified) | -3 | -1 | 74* | -2 | 62* | 0 | / | / | / | H9c2 TAG conf=47*
O=C(c1cc2cc(Cl)ccc2[nH]1)N1CCN(c2ccccn2)CC1 | -4 | -1 | -5 | 51* | / | 27* | 7 | 23* | 41* | RORg counter=5.4*
Cc1nn(Cc2noc(C(=O)NCCc3ccccn3)n2)c(C)c1Br | 1 | 0 | -3 | 4 | / | -1 | / | / | /
O=C(NCCNc1ccc([N+](=O)[O-])cc1)c1ccccc1F | -3 | 1 | -23 | 3 | / | -2 | / | / | /
COCCNc1nc2c(S(=O)(=O)c3cc(C)ccc3C)nnn2c2ccccc12 | -4 | 0 | 30 | 45* | / | 46* | 29* | 55* | 19*
